Laboratory results reported in paper PMC11439338 (BMC Chemistry, 2024).
Entries after “also recorded” stand apart in the source; their conditions may differ.

Columns and labels:
mushroom tyrosinase = mushroom tyrosinase (Agaricus bisporus, UniProt C7FF04); assay: Kinetic study of tyrosinase inhibition; format: biochemical
Procedure, shortened: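 Mushroom tyrosinase diphenolase activity; test compound in DMSO, pre-incubated 20 min at 28 °C with enzyme (added as 600 U mL−1 solution) in 50 mM phosphate buffer pH 6.8. Inhibitor 5–50 µM; L-Dopa 0.1–1.5 mM. Dopachrome at 490 nm read each minute for 10 min; initial velocity from linear segment. Lineweaver–Burk plots gave Km and Vmax; Ki from slope versus inhibitor concentration.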

[1] = system: mushroom tyrosinase (EC 1.14.18.1); assay: In vitro mushroom tyrosinase inhibition assay; format: biochemical; details: SAR discussion

Chain of mushroom tyrosinase (C7FF04 1-392): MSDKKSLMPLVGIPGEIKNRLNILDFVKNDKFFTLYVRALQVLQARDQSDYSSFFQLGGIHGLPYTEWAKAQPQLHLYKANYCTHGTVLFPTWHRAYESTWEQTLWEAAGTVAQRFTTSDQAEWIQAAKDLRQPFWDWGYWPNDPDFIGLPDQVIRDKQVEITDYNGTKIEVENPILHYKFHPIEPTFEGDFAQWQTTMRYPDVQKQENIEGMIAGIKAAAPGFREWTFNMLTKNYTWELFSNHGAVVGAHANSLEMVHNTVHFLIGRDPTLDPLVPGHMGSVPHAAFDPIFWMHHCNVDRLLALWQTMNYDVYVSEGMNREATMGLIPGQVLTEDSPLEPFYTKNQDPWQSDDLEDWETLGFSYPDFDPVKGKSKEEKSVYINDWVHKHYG

Ki (mushroom tyrosinase) | activity against tyrosinase (in words) [1] | Structure (SMILES) | type of inhibition (mushroom tyrosinase; Lineweaver-Burk plot, L-Dopa substrate)
16.1 µM | – | CC1(C)CC(=O)C2=C(C1)OC(N)=C(C#N)C2c1ccc(OCc2ccc(C#N)cc2)cc1 (stereo not drawn) [6f, 2-Amino-4-(4-((4-cyanobenzyl)oxy)phenyl)-7,7-dimethyl-5-oxo-5,6,7,8-tetrahydro-4H-chromene-3-carbonitrile] | competitive inhibition; also recorded: competitive inhibitor
– | no activity | CC1(C)CC(=O)C2=C(C1)OC(N)=C(C#N)C2c1ccc(OCc2ccc(F)cc2)cc1 (stereo not drawn) [6c, 2-Amino-4-(4-((4-fluorobenzyl)oxy)phenyl)-7,7-dimethyl-5-oxo-5,6,7,8-tetrahydro-4H-chromene-3-carbonitrile] | –
